From ChEMBL document CHEMBL3259568 (Bioorg Med Chem, 2014) come the findings set out here.

Series [1] concerns Mus musculus. The experiment in a line: Acute toxicity in albino mouse assessed as effect on general behavioral profile at 2000 mg/kg, po measured for 3 hrs. The format is organism-based. More on the design: dose 2000 mg/kg, route oral. The conditions noted are these: in vivo. A digest of the protocol:
(§1)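 OECD guideline test. Albino mice of either sex, 20–25 g, six per group, fasted 24 h with water ad libitum. Compounds suspended in 0.5% aqueous sodium CMC and given orally in increasing doses of 10, 20, 100, 200, 1000 and 2000 mg/kg b.w. Animals watched continuously for 3 h for general behavioural, neurological and autonomic profiles, then every 30 min for 3 h, then up to 24 h or until death.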

Series [2] relates to Mus musculus. The experiment in a line: Acute toxicity in albino mouse assessed as effect on neurological profile at 2000 mg/kg, po measured for 3 hrs. More on the design: dose 2000 mg/kg, route oral. The format is organism-based. The conditions noted are these: in vivo. A digest of the protocol:
as §1

Series [3] relates to Mus musculus. The experiment in a line: Acute toxicity in albino mouse assessed as effect on autonomic profile at 2000 mg/kg, po measured for 3 hrs. It counts as organism-based. Particulars: in vivo. More on the design: dose 2000 mg/kg, route oral. In short, it runs like this: as §1
Series [4] has as its system Mus musculus. The experiment in a line: Acute toxicity in albino mouse assessed as mortality at 2000 mg/kg, po measured continuously for 3 hrs followed by every 30 mins for next 3 hrs up to 24 hrs. It counts as organism-based. More on the design: dose 2000 mg/kg, route oral. Particulars: in vivo. In short, it runs like this:
as §1

The subject of series [5] is Rattus norvegicus. The experiment in a line: Acute antiinflammatory activity in albino rat assessed as inhibition of carrageenan-induced paw edema at 10 mg/kg, po administered 1 hr followed by carrageenan challenge measured at 2 hrs by plethysmometric analysis relative to control. The format is functional. In short, it runs like this: (§2)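 Male albino rats (170–220 g), fasted ≥12 h with water, six per group. Oral dosing in 0.5% sodium CMC (control 1 ml vehicle), then 1 h later subplantar 0.05 ml of 1% carrageenan into left hind footpad. […] Mean ± SEM, ANOVA/Dunnett.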
On the technique in general: Carrageenan injected into the paw causes an acute inflammation.

In series [6] the test system is Rattus norvegicus. As to the kind of experiment: Acute antiinflammatory activity in albino rat assessed as inhibition of carrageenan-induced paw edema at 10 mg/kg, po administered 1 hr followed by carrageenan challenge measured at 4 hrs by plethysmometric analysis relative to control. The format is functional. A digest of the protocol: as §2
Series [7] deals with Mus musculus. As to the kind of experiment: Analgesic activity in albino mouse assessed as protection against glacial acetic acid-induced writhing at 10 mg/kg, po administered 0.5 hrs followed by glacial acetic acid challenge measured for 15 mins relative to control. It counts as functional. A digest of the protocol:
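Mice (20–25 g) pre-screened 24 h earlier with i.p. 10 ml/kg 0.6% glacial acetic acid; only responders used. Oral dosing as suspension in 0.5% sodium CMC 30 min before acetic acid challenge. Writhing episodes counted for 15 min; group means versus vehicle control; ANOVA with Dunnett test.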
For orientation: An intraperitoneal irritant provokes the stretching counted in writhing tests.

Series [8] deals with Rattus norvegicus. As to the kind of experiment: Antipyretic activity in albino rat assessed as yeast-induced pyrexia at 10 mg/kg, po measured at 1 hr by telethermometer (reference value: 38.26 degC). It counts as functional. A digest of the protocol: (§3)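 Male albino rats (170–230 g) given s.c. 2.5 ml 20% aqueous baker's yeast; rectal temperature by telethermometer before and at 18 h (taken as 0 h). Rats with 1–2 °C rise, six per group, dosed orally 30 min later (control 1 ml 0.5% sodium CMC). Temperature recorded hourly to 5 h; temperature index = sum of mean changes from 0 h.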

Series [9] deals with Rattus norvegicus. The experiment in a line: Antipyretic activity in albino rat assessed as yeast-induced pyrexia at 10 mg/kg, po measured at 2 hrs by telethermometer (reference value: 38.20 degC). The format is functional. In short, it runs like this: as §3
For series [10], the system named is Rattus norvegicus. As to the kind of experiment: Antipyretic activity in albino rat assessed as yeast-induced pyrexia at 10 mg/kg, po measured at 3 hrs by telethermometer (reference value: 38.11 degC). It counts as functional. In short, it runs like this:
as §3

For series [11], the system named is Rattus norvegicus. The experiment in a line: Antipyretic activity in albino rat assessed as yeast-induced pyrexia at 10 mg/kg, po measured at 4 hrs by telethermometer (reference value: 38 degC). The format is functional. In short, it runs like this:
as §3

Series [12] concerns Rattus norvegicus. The experiment in a line: Antipyretic activity in albino rat assessed as yeast-induced pyrexia at 10 mg/kg, po measured at 5 hrs by telethermometer (reference value: 37.89 degC). It counts as functional. In short, it runs like this:
as §3

For series [13], the system named is Rattus norvegicus. As to the kind of experiment: Antipyretic activity in albino rat assessed as decrease in yeast-induced pyrexia by measuring temperature index at 10 mg/kg, po measured over 5 hrs by telethermometer (reference value: 1.04 degC). The format is functional. In short, it runs like this: as §3
For series [14], the system named is Rattus norvegicus. The experiment in a line: Ulcerogenic activity in albino rat stress model assessed as ulcer index at 10 mg/kg, po after 7 hrs. It counts as toxicity, organism-based. Also on record: dose 10 mg/kg, route oral. Particulars: in vivo. In short, it runs like this: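 Albino rats of either sex (170–250 g), six per group, starved 48 h with water, dosed orally 10 mg/kg in sodium CMC; killed 7 h later. Stomach opened along greater curvature and everted; lesions counted in five size classes (pinpoint to >4 mm) to give ulcer index, reported as min–max range.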

Series [15] addresses T1, Prostaglandin G/H synthase 1 (Ovis aries) (UniProt P05979).
T1 sequence (whole entry): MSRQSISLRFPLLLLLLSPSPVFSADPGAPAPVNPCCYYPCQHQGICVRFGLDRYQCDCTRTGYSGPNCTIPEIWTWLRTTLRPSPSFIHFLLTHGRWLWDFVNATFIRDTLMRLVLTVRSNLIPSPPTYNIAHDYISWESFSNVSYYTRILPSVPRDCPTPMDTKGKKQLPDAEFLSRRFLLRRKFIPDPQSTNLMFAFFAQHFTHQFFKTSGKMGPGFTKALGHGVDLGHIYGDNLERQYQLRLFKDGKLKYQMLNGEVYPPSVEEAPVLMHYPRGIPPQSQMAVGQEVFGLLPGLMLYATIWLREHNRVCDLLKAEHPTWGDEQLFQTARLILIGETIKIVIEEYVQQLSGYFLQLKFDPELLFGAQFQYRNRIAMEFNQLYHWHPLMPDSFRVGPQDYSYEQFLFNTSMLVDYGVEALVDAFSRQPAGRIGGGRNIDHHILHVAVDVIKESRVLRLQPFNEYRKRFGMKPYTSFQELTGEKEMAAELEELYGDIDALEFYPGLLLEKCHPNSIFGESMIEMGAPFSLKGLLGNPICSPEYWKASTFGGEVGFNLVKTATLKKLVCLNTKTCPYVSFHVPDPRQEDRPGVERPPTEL
The experiment in a line: Inhibition of ovine COX1 peroxidase activity assessed as reduction of PGG2 to PGH2 by measuring oxidized TMPD level at 10 ug/ml by colorimetric assay relative to control.

The target of series [16] is T2, Prostaglandin G/H synthase 1 (Ovis aries, UniProt P05979).
T2 sequence (P05979 whole entry): T1 sequence (whole entry)
The experiment in a line: Inhibition of ovine COX1 peroxidase activity assessed as reduction of PGG2 to PGH2 by measuring oxidized TMPD level by colorimetric assay.

In general, inhibition in vivo refers to the share of the control response that was lost under treatment. Consider `CC1CCN(Cn2nc(Cc3ccccc3Nc3c(Cl)cccc3Cl)oc2=S)CC1`, for which the Activity entry in [1], in [2], in series [3] and in [4] was “Non-toxic” in each case. Besides, the inhibition in vivo at 10 mg/kg in series [5] stood at 36.9%; in series [6] it was 33.8%.

In general, inhibition refers to how much of the control response was suppressed. By IC50 is commonly meant the midpoint of a concentration-inhibition curve. For the compound `S=c1oc(Cc2ccccc2Nc2c(Cl)cccc2Cl)nn1CNc1cccc(Cl)c1`, the Activity result in series [1] was “Non-toxic”; in [2], “Non-toxic”; in [3] it was “Non-toxic”; in series [4], “Non-toxic”; in [7] it was 82.2%. For the same compound, the inhibition in vivo at 10 mg/kg in series [5] turned out to be 71.8%; in series [6] it was 74.4%. Besides, the T in [8] turned out to be 38.9 °C; in series [9], 38.6 °C; in [10] it was 38.1 °C; in series [11], 37.8 °C; in [12] it was 37.2 °C; in [13], 5.4 °C. In addition, in series [14], the UI was 2.1. The inhibition in series [15] is 25%. The IC50 in series [16] is > 50 µM.

Regarding `S=c1oc(Cc2ccccc2Nc2c(Cl)cccc2Cl)nn1CN1CCCCC1`, the Activity entry is listed as “Non-toxic” in series [1]; “Non-toxic” in series [2]; “Non-toxic” in [3]; “Non-toxic” in series [4]; 74.1% in [7]. For the same compound, the results for the inhibition in vivo at 10 mg/kg in series [5] and in [6] were 48.3% and 45.9%, respectively. The inhibition in series [15] came to 30.9%. In series [16], the IC50 was > 50 µM.

In the case of `CN(Cn1nc(Cc2ccccc2Nc2c(Cl)cccc2Cl)oc1=S)c1ccccc1`, the Activity result in series [1], in [2], in [3] and in [4] was “Non-toxic” in each case. The inhibition in vivo at 10 mg/kg in [5] was 41.8%; in series [6], 41%.

Take `CN1CCN(Cn2nc(Cc3ccccc3Nc3c(Cl)cccc3Cl)oc2=S)CC1`: the Activity entry in series [1] is on record as “Non-toxic”; in series [2], “Non-toxic”; in series [3] it was “Non-toxic”; in [4], “Non-toxic”; in series [7] it was 77.6%. For the same compound, the values for the inhibition in vivo at 10 mg/kg in [5] and in series [6] were 65.1% and 64.5%, respectively. Moreover, the T worked out at 37.72 °C in series [8]; 37.94 °C in series [9]; 37.8 °C in series [10]; 37.44 °C in series [11]; 37.2 °C in [12]; 2.81 °C in [13]. In addition, in series [14], the UI was 2.3. Besides, the inhibition in [15] came to 35.2%. The IC50 in series [16] was > 50 µM.

Regarding `CCN1CCN(Cn2nc(Cc3ccccc3Nc3c(Cl)cccc3Cl)oc2=S)CC1`, the Activity entry is given as “Non-toxic” in series [1]; “Non-toxic” in series [2]; “Non-toxic” in [3]; “Non-toxic” in [4]; 81% in [7]. For the same compound, the inhibition in vivo at 10 mg/kg amounted to 63.1% in series [5] and 68.9% in series [6]. Also, the T in series [8] was found to be 39.2 °C; in [9], 38.3 °C; in series [10], 37.9 °C; in series [11], 37.7 °C; in series [12], 37.1 °C; in series [13], 6.6 °C. In addition, the UI in series [14] is reported as 1.9. In addition, the inhibition in [15] was determined as 28.4%. For the same compound, the IC50 in [16] was > 50 µM.

In the case of `CC(C(=O)O)c1ccc(-c2ccccc2)c(F)c1` (stereo not drawn) [FLURBIPROFEN], in series [14], the UI is recorded as 5.9.

Turning to `S=c1oc(Cc2ccccc2Nc2c(Cl)cccc2Cl)nn1CN1CCNCC1`, the Activity entry in series [1] is “Non-toxic”; in series [2] it was “Non-toxic”; in series [3], “Non-toxic”; in series [4], “Non-toxic”; in series [7], 75.9%. The results for the inhibition in vivo at 10 mg/kg in series [5] and in series [6] were 51.4% and 56.5%, respectively. Moreover, the inhibition in [15] came out at 43.2%. In addition, the IC50 in series [16] was > 50 µM.

`S=c1oc(Cc2ccccc2Nc2c(Cl)cccc2Cl)nn1CN1CCOCC1`: the Activity entry in series [1] was “Non-toxic”; in series [2], “Non-toxic”; in series [3], “Non-toxic”; in [4] it was “Non-toxic”; in [7] it was 77%. Also, the inhibition in vivo at 10 mg/kg in [5] was 64.3%; in series [6] it was 63.8%. For the same compound, the T is 37.7 °C in [8]; 37.55 °C in series [9]; 37.13 °C in series [10]; 37.06 °C in series [11]; 37.15 °C in series [12]; 3.91 °C in series [13]. In addition, in series [14], the UI came out at 2.6. In addition, the inhibition in series [15] came to 34.1%. In addition, in series [16], the IC50 was > 50 µM.

Turning to `S=c1oc(Cc2ccccc2Nc2c(Cl)cccc2Cl)nn1CNC1CCCCC1`, the Activity entry in series [1] is reported as “Non-toxic”; in series [2], “Non-toxic”; in series [3], “Non-toxic”; in series [4], “Non-toxic”; in series [7], 77.6%. Further, the inhibition in vivo at 10 mg/kg in series [5] amounted to 65.9%; in [6] it was 67.5%. Besides, the T in series [8] is 37.98 °C; in series [9], 37.69 °C; in series [10], 37.03 °C; in [11] it was 37.79 °C; in series [12], 36.78 °C; in series [13], 4.38 °C. Besides, the UI in [14] was found to be 3.6. For the same compound, the inhibition in [15] was 19.6%. In addition, in series [16], the IC50 is > 50 µM.

`CC1CCCCN1Cn1nc(Cc2ccccc2Nc2c(Cl)cccc2Cl)oc1=S` (stereo not drawn): the Activity entry in series [1], in series [2], in [3] and in series [4] was “Non-toxic” throughout. Further, the inhibition in vivo at 10 mg/kg stood at 39.4% in series [5] and 36.6% in [6].

Consider `CC(=O)Oc1ccccc1C(=O)O` [ASPIRIN], for which the UI in series [14] is 4.7.
